Source: PMC5045767 (Bioorganic & medicinal chemistry, 2016)
In brackets after ≈: the same amount, converted by molar mass. Entries after “also recorded” stand apart in the source; their conditions may differ. Where two headings read alike, the source gives them in different places.

Columns and labels:
[1] = solubility in liquid Mueller-Hinton medium; type: physicochemical
[2] = test system: murine red blood cells (mRBCs); assay: hemolytic assay; type: cell-based, mouse; settings: compared to ebselen / among ebsulfur analogues tested
[3] = MIC broth double-dilution assay with the inoculum size of the time-kill assays; type: cell-based; settings: inoculum 1×10^6 CFU/mL
[4] = test system: E. faecium BM4105-RF; assay: MIC, broth double dilution; type: cell-based; settings: Enterococcus faecium, BM4105RF, strain AF = E. faecium BM4105-RF
[5] = test system: S. aureus strains; assay: MIC over the panel of S. aureus strains; type: cell-based
[6] = test system: HEK-293; assay: mammalian cytotoxicity; type: cell-based; settings: for difference between cytotoxic concentration and MIC values: HEK-293 vs MRSA strains, depending on the strain; for cytotoxicity (significant = >20% cell death): up until 10 μg/mL, HEK-293
[7] = test system: S. epidermidis ATCC 35984 (strain AC); assay: membrane disruption, propidium iodide staining; type: cell-based; settings: 1× and 4× MIC
How it was run: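 Membrane integrity was assessed by propidium iodide uptake, with red-stained cells scored as membrane-compromised. […] Controls: untreated and aminoglycoside-treated cells (negative), and a tobramycin derivative carrying a C14 linear alkyl thioether at the 6″-position (positive).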

[8] = test system: S. epidermidis ATCC 35984 (strain AC); assay: ROS production, DCFH-DA staining; type: cell-based; settings: 1× and 4× MIC, 1 h at 37 °C
How it was run: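 Untreated cells served as negative control and 1 mM H2O2 as positive control. Cells were then stained with DCFH-DA (40 μg/mL) and examined by fluorescence microscopy.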

[9] = test system: MRSA S22 (strain W); assay: time-kill assay; type: cell-based, S. aureus; settings: 4× MIC, over 24 h
[10] = test system: S. aureus ATCC 25923; assay: MIC, broth double dilution; type: cell-based; settings: Staphylococcus aureus, ATCC25923, strain B = S. aureus ATCC 25923
[11] = test system: MRSA NRS77; assay: MIC, broth double dilution; type: cell-based, S. aureus; settings: Staphylococcus aureus, MRSA|NRS77, strain T = MRSA NRS77
[12] = test system: NorA, efflux pump; settings: NorA inhibitor; cited from earlier work
[13] = test system: S. aureus ATCC 6538 (strain A); assay: reduction of established biofilm; type: cell-based; settings: 1× to […] MIC tested, concentration not given
[14] = test system: S. aureus ATCC 6538 (strain A); settings: 2 μg/mL; cited from earlier work

Compound | MIC values with time-kill inoculum size compared with standard MIC [3] | MIC [4] | cytotoxicity (significant = >20% cell death) [6] | membrane disruption (PI uptake) [7] | ROS production (DCFH-DA) [8] | other results
O=c1c2ccccc2sn1-c1ccccn1 [2m] |  |  |  |  |  | solubility [1]: soluble enough for biological testing
CC(C)c1cccc(-n2sc3ccccc3c2=O)c1 [2h] | remained identical | 2 to 7.8 µg/mL (≈ 7.42 to 29 µM) | did not display any significant cytotoxicity |  |  | hemolytic activity, comparison [2]: less hemolytic when compared to ebselen; also recorded: least hemolytic; improvement in MIC values when compared to the parent compound 2a [5]: up to 16 fold; difference between cytotoxic concentration and MIC values [6]: up to 40 fold
O=c1c2ccccc2sn1-c1cccc(Br)c1 [2g] | remained identical |  |  |  |  | 
O=c1c2ccccc2sn1-c1cccc2ccccc12 [2l] |  |  | did not display any significant cytotoxicity |  |  | 
CC(C)c1ccc(-n2sc3ccccc3c2=O)cc1 [2e] |  |  | did not display any significant cytotoxicity |  |  | improvement in MIC values when compared to the parent compound 2a [5]: up to 16 fold; difference between cytotoxic concentration and MIC values [6]: up to 40 fold
O=c1c2ccccc2sn1-c1ccccc1 [2a, 2-phenyl-1,2-benzisothiazol-3(2H)-one] |  | 2 to 7.8 µg/mL (≈ 8.8 to 34.3 µM) |  | no sign of membrane disruption | led to production of ROS | reduction of bacterial load [9]: 1.5 orders of magnitude
NCC[C@H](O)C(=O)N[C@@H]1C[C@H](N)[C@@H](O[C@H]2O[C@H](CN)[C@@H](O)[C@H](O)[C@H]2O)[C@H](O)[C@H]1O[C@H]1O[C@H](CO)[C@@H](O)[C@H](N)[C@H]1O [AMK, amikacin, reference compound] | remained identical | ≥ 125 µg/mL |  |  |  | MIC [10]: ≤ 0.5 µg/mL; MIC [11]: ≤ 0.5 µg/mL
O=[N+]([O-])c1ccc2[nH]c(-c3ccccc3)cc2c1 [5-nitro-2-phenyl-(1H)-indole] |  |  |  |  |  | IC50 [12]: < 5 µM
COc1cc(OC)cc(-n2sc3ccccc3c2=O)c1 [2k] |  | 2 to 7.8 µg/mL (≈ 6.96 to 27.1 µM) |  |  |  | 
CCCCCCCCn1sc2ccccc2c1=O [3c] |  |  |  | no sign of membrane disruption | led to production of ROS | hemolytic activity, comparison [2]: less hemolytic when compared to ebselen; biofilm reduction [13]: low to no biofilm reduction; reduction of bacterial load [9]: 1.5 orders of magnitude
O=c1c2ccccc2[se]n1-c1ccccc1 [Ebselen, 2-phenyl-1,2-benzisoselenazol-3(2H)-one, reference compound] | remained identical |  | very similar | no sign of membrane disruption | led to production of ROS | biofilm reduction [14]: approximately 60%
CCCCCCn1sc2ccccc2c1=O [3b] |  |  |  | no sign of membrane disruption | led to production of ROS | reduction of bacterial load [9]: 1.5 orders of magnitude
